From ChEMBL document CHEMBL1125309, “Discovery of a novel class of orally active, non-peptide angiotensin II antagonists” (J Med Chem, 1992)

Tests used:
[1] = target: T1, Type-1 angiotensin II receptor B (Rattus norvegicus, UniProt P29089); experiment: Compound was evaluated for binding affinity against angiotensin II receptor, type 1 in rat liver
T1 sequence (P29089 whole entry): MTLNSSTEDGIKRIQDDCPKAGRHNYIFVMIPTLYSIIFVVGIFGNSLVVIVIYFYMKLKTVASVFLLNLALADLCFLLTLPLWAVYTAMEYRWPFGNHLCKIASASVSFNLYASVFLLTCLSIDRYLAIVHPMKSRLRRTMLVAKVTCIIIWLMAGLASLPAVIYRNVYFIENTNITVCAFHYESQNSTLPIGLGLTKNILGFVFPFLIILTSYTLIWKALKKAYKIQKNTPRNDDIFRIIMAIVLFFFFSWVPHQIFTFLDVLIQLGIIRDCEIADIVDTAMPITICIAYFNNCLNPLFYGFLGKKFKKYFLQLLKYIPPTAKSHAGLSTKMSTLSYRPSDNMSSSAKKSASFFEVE

[2] = target: T2, Type-1 angiotensin II receptor (Oryctolagus cuniculus, UniProt P34976); experiment: Compound was evaluated for in vitro potency against angiotensin II receptor, type 1 in isolated rabbit aorta; value ranges from 8.08-8.22; settings: read-out: pA2 (converted)
T2 sequence (P34976 whole entry): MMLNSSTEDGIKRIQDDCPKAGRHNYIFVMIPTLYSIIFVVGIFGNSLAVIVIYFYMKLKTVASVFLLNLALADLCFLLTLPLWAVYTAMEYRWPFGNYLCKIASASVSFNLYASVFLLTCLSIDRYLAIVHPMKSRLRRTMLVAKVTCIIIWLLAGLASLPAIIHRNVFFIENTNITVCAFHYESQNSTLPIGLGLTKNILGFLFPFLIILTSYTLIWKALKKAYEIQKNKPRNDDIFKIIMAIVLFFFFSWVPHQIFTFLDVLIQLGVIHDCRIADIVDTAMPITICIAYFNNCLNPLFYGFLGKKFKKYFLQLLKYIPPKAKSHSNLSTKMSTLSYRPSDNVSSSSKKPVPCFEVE
Method in brief: (§1)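 Isolated rabbit aortic ring preparation contracted with angiotensin II; concentration–response curves to AII run in the presence of antagonist; parallel rightward shifts analysed by Schild analysis to give pA2 and slope.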

[3] = target: T2, Type-1 angiotensin II receptor; experiment: Compound was evaluated for in vitro potency against Angiotensin II receptor, type 1 in isolated rabbit aorta; value ranges from 7.13-7.17; settings: read-out: pA2 (converted); method in brief: as §1
[4] = target: T2, Type-1 angiotensin II receptor; experiment: Compound was evaluated for in vitro potency against Angiotensin II receptor, type 1 in isolated rabbit aorta; value ranges from 5.53-5.69; settings: read-out: pA2 (converted); method in brief: as §1
[5] = target: T2, Type-1 angiotensin II receptor; experiment: Compound was evaluated for in vitro potency against angiotensin II receptor, type 1 in isolated rabbit aorta; assay type: tissue-based; settings: read-out: pA2 (converted); method in brief: as §1
[6] = target: T2, Type-1 angiotensin II receptor; experiment: Compound was evaluated for in vitro potency against AT1 receptor in isolated rabbit aorta; value ranges from 7.91-7.97; settings: read-out: pA2 (converted); method in brief: as §1
[7] = target: T1, Type-1 angiotensin II receptor B; experiment: Compound was evaluated for binding affinity against AT1 receptor in rat liver
Method in brief: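 Displacement of [125I]saralasin from AT1 receptors in rat liver membranes; compounds tested at multiple concentrations as required; Ki derived from the binding curves.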

[8] = target: T2, Type-1 angiotensin II receptor; experiment: Compound was evaluated for in vitro potency against angiotensin II receptor, type 1 in isolated rabbit aorta; value ranges from 8.70-8.83; settings: read-out: pA2 (converted); method in brief: as §1

In the case of CCCCN(Cc1ccc(-c2ccccc2-c2nnn[nH]2)cc1)c1nc(C)ccc1C(=O)O, the Ki [1] is reported as 122 nM and the Kb [2] is reported as 8.32 nM.
With CCCCc1ncc(C(=O)O)c(N(C)Cc2ccc(-c3ccccc3-c3nn[nH]n3)cc2)n1 the Kb [3] was 74.1 nM.
O=C(O)c1cncnc1NCc1ccc(-c2ccccc2-c2nn[nH]n2)cc1 gave a Kb [4] of 2950 nM.
For CCCCN(Cc1ccc(-c2ccccc2-c2nn[nH]n2)cc1)c1nc(C)ncc1C(=O)O, the Ki [1] was 15.3 nM.
CCCCN(Cc1ccc(-c2ccccc2-c2nn[nH]n2)cc1)c1ncccc1C(=O)O gave a Kb [5] of 0.316 nM.
CCCCc1ncc(C(=O)O)c(NCc2ccc(-c3ccccc3-c3nn[nH]n3)cc2)n1 gave a Kb [6] of 12.3 nM and a Ki [7] of 198 nM.
CCCCN(Cc1ccc(-c2ccccc2-c2nnn[nH]2)cc1)c1ncncc1C(=O)O was tested, and the Ki [1] was 3.13 nM and the Kb [5] was 0.117 nM.
For CCCN(Cc1ccc(-c2ccccc2-c2nnn[nH]2)cc1)c1ncccc1C(=O)O, the Ki [1] was 0.76 nM.
CCCN(Cc1ccc(-c2ccccc2-c2nn[nH]n2)cc1)c1nc(C)ncc1C(=O)O gave a Ki [1] of 2.78 nM.
CCN(Cc1ccc(-c2ccccc2-c2nn[nH]n2)cc1)c1ncccc1C(=O)O gave a Kb [8] of 2 nM.
